Each structure is given as a SMILES string.

Series [1] can be described thus: Half life period in rat. The format is ADME, organism-based. Particulars: in vivo. The gist of the method: (§1)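 Rats; plasma concentration–time data of test compound from two to three separate animals, analysed noncompartmentally for half-life and clearance.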
Series [2] in a line: Plasma clearance in rat. The format is ADME, organism-based. The gist of the method:
as §1

The nature of series [3]: Oral bioavailability in rat. The format is ADME, organism-based. The following applies: in vivo. The gist of the method: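 Rat iv and po dosing; plasma concentration–time data from two to three animals; oral bioavailability calculated from dose-normalized iv and po AUC values.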
Series [4] concerns the target T1, Integrin alpha-V/beta-3 (Homo sapiens, UniProt P05106+P06756). The series can be described thus: HEK cell adhesion mediated by alpha v beta 3 integrin. The format is functional, cell-based, HEK293. The gist of the method: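 HEK 293 cells transfected with human αvβ3; inhibition of their adhesion to purified human vitronectin measured. IC50 as the mean of two experiments run in triplicate, with an internal standard.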

For series [5], the target named is T1, Integrin alpha-V/beta-3. The series can be described thus: Binding affinity for Vitronectin receptor (alpha V beta 3). Format: protein-complex assay. The gist of the method: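 Competition binding to human αvβ3 with displacement of 3H-SK&F 107260; Ki from the mean of two to three separate experiments.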
For series [6], the target named is Integrin alpha-IIb/beta-3 (Homo sapiens, UniProt P05106+P08514). The series can be described thus: Binding affinity for alpha IIb beta-3 integrin. Format: protein-complex assay. The gist of the method:
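Human αIIbβ3 competition binding, 3H-SK&F 107260 as the displaced radioligand; Ki averaged over two to three separate experiments.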

Integrin alpha-IIb/beta-3, sequence (P05106 27-788 limits assumed): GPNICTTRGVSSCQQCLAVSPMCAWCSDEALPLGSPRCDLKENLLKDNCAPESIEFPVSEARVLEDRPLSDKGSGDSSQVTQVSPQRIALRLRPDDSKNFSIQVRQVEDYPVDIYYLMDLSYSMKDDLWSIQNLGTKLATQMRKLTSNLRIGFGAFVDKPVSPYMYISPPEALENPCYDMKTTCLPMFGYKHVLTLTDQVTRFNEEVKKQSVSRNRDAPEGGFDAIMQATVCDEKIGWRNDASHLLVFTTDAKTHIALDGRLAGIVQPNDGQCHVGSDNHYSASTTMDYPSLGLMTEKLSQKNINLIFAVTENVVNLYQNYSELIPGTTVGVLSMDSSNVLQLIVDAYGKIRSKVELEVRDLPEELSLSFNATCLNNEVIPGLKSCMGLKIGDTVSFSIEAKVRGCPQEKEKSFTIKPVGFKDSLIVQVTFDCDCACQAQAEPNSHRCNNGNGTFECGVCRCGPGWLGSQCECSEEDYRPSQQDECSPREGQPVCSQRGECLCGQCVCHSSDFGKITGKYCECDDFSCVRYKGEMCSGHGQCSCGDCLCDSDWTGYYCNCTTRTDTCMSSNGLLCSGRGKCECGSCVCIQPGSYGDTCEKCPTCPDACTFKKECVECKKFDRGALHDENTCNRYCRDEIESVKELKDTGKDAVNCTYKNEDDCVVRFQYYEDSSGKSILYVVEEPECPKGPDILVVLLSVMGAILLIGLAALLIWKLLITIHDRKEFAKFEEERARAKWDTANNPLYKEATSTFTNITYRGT
Integrin alpha-IIb/beta-3, sequence (P08514 32-887 limits assumed): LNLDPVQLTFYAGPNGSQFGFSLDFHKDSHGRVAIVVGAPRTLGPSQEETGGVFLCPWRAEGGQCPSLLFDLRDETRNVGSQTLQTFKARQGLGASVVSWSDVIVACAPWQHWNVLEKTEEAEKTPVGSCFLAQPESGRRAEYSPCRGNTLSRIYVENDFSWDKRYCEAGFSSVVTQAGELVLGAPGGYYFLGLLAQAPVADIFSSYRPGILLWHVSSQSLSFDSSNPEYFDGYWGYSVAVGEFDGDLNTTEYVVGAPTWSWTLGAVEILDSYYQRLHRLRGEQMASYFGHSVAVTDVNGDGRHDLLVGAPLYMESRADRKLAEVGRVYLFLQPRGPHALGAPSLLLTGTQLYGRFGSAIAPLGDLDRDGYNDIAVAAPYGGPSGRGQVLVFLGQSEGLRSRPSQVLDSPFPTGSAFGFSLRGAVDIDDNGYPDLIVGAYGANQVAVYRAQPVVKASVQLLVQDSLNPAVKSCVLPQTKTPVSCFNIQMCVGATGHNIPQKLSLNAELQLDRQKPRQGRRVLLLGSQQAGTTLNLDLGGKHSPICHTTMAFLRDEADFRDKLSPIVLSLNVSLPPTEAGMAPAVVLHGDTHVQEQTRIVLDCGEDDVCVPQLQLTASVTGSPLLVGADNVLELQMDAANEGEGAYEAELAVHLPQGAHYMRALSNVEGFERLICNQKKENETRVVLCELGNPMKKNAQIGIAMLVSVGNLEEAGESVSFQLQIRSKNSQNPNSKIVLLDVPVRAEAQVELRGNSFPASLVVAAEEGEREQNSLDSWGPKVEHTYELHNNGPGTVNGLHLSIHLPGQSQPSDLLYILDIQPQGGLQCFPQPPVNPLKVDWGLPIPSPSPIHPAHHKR
Integrin alpha-IIb/beta-3, sequence (P08514 891-1039 limits assumed): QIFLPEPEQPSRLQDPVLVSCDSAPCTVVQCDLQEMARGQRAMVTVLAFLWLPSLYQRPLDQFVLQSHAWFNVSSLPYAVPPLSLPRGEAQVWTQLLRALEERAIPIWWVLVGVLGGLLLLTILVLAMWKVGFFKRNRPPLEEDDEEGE
T1 sequence (P05106 27-788 limits assumed): as the sequence (P05106 27-788 limits assumed) above
T1 sequence (P06756 31-889 limits assumed): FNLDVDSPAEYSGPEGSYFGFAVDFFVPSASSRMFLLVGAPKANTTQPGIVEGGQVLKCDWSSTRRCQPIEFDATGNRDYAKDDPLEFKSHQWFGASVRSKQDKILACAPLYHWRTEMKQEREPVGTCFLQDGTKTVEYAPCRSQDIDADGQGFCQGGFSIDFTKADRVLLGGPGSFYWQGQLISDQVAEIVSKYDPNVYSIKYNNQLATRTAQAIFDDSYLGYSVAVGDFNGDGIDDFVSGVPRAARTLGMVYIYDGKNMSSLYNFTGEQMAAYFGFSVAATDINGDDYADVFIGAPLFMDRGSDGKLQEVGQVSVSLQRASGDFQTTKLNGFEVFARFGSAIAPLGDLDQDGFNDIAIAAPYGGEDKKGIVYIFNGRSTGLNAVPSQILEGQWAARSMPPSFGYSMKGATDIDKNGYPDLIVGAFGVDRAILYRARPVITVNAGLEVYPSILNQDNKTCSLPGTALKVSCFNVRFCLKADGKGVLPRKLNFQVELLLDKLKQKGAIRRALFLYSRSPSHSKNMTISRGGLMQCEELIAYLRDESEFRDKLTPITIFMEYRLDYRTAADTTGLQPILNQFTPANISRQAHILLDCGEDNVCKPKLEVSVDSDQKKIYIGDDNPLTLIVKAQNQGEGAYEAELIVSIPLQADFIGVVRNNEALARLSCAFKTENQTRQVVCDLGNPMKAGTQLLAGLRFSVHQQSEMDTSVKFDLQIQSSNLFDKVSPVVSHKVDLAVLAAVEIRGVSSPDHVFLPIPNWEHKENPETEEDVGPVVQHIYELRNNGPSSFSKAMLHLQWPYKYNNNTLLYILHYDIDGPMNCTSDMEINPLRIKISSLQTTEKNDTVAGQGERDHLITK
T1 sequence (P06756 891-1048 limits assumed): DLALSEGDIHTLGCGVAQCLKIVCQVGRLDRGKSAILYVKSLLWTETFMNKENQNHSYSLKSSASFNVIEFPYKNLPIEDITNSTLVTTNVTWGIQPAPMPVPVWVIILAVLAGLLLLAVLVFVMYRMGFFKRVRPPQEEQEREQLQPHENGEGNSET

A word on the half-life: it is the time in which the quantity being followed falls by half. Low readings indicate rapid decline, high ones slow decline. A word on the clearance: it is the rate of elimination divided by the concentration. Low readings indicate a low capacity for elimination, high ones a high capacity for elimination. `O=C(O)C[C@@H]1Cc2ccc(OCCCNc3ccccn3)cc2Cc2ccccc21` yielded a half-life in series [1] of 192 min. The clearance in series [2] is 4 mL/min/kg.

As usually defined, the bioavailability is dose-corrected exposure relative to a reference, in per cent. A high value points to much systemic uptake. For orientation: IC50 means the concentration at which inhibition is half-maximal. Low values mean higher potency, high ones lower potency. By Ki is commonly meant the equilibrium dissociation constant of an inhibitor or competing ligand from its target. High values mean weaker binding, low ones tighter binding. `CN1Cc2cc(OCCCNc3ccccn3)ccc2CC(CC(=O)O)C1=O` (stereo unspecified) came in with a bioavailability in series [3] of 9%. The half-life in series [1] was found to be 16 min. Moreover, the clearance in series [2] came to 50 mL/min/kg. Inhibition in series [4] was half-maximal at 75 nM (IC50). The Ki was 1.9 nM in series [5] and 30000 nM in series [6].

`O=C(O)CC1Cc2ccc(OCCCNc3ccccn3)cc2CN(CC(F)(F)F)C1=O` (stereo unspecified) came in with a bioavailability in series [3] of 19%. In addition, in series [1], the half-life was determined as 25 min. In series [2], the clearance came out at 63 mL/min/kg. Moreover, in series [4], the IC50 was determined as 53 nM. For the same molecule, the Ki in series [5] amounted to 1.3 nM; in series [6], 9000 nM.

Take `O=C(O)C[C@H]1Cc2ccc(OCCCNc3ccccn3)cc2CN(CC(F)(F)F)C1=O`: the bioavailability in series [3] amounted to 4%. Besides, the half-life in series [1] turned out to be 19 min. Besides, in series [2], the clearance is 60 mL/min/kg. In addition, the IC50 in series [4] is 390 nM. For the same molecule, the affinity in series [5], expressed as Ki, was 20 nM.

In series [3], `CNc1cccc(CCOc2ccc3c(c2)CN(CC(F)(F)F)C(=O)[C@H](CC(=O)O)C3)n1` yielded a bioavailability of 72%. In series [1], this molecule yielded a half-life of 53 min. In series [2], this molecule returned a clearance of 25 mL/min/kg. In series [4], this molecule gave an IC50 of 3 nM. In addition, the figures for the inhibition constant Ki in series [5] and in series [6] were 1.2 nM and 3800 nM, respectively.

For the molecule `O=C(O)C[C@@H]1Cc2ccc(OCCCNc3ccccn3)cc2CN(CC(F)(F)F)C1=O`, the bioavailability in series [3] is 34%. In series [1], this molecule showed a half-life of 360 min. In series [2], this molecule had a clearance of 16 mL/min/kg. The IC50 in series [4] came to 12 nM. The Ki in series [5] was determined as 0.9 nM; in series [6] it was 3300 nM.

The record behind these values is ChEMBL document CHEMBL1133172, “Discovery of orally active nonpeptide vitronectin receptor antagonists based on a 2-benzazepine Gly-Asp mimetic” (J Med Chem, 2000).
